Columns and labels:
Mus musculus [1] = test: Biodistribution in colon and feces of C57BL/6J mouse harboring mouse B16-Bl6 cells at 9 to 12 MBq, iv after 3 hrs by PET analysis; assay type: ADME, organism-based; details: in vivo
Procedure, shortened: (§1)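 Ex vivo dissection in B16Bl6-bearing C57BL/6J mice (3x10⁵ cells s.c. right shoulder), done at day 10 or 14 after implantation. The ¹⁸F tracer was given i.v. at 9-12 MBq. Mice were killed by CO₂ at 1, 2 or 3 h. Tumor, organs and tissues were excised, weighed and gamma-counted, then decay-corrected and expressed as %ID/g. n=3-6 per group; mean ± SD.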

Mus musculus [2] = test: Biodistribution in small intestine of C57BL/6J mouse harboring mouse B16-Bl6 cells at 9 to 12 MBq, iv after 3 hrs by PET analysis; assay type: ADME, organism-based; details: in vivo; procedure, shortened: as §1
Stomach [3] = test: Biodistribution in stomach of C57BL/6J mouse harboring mouse B16-Bl6 cells at 9 to 12 MBq, iv after 1 hr by PET analysis; assay type: ADME, organism-based; details: in vivo; procedure, shortened: as §1
Muscle tissue [4] = test: Biodistribution in muscle of C57BL/6J mouse harboring mouse B16-Bl6 cells at 9 to 12 MBq, iv after 1 hr by PET analysis; assay type: ADME, organism-based; details: in vivo; procedure, shortened: as §1
Zone of skin = test: Biodistribution in skin of C57BL/6J mouse harboring mouse B16-Bl6 cells at 9 to 12 MBq, iv after 3 hrs by PET analysis; assay type: ADME, organism-based; details: in vivo; procedure, shortened: as §1
Bone [5] = test: Biodistribution in bone of C57BL/6J mouse harboring mouse B16-Bl6 cells at 8 to 12 MBq, iv after 1 hr by PET analysis; assay type: ADME, organism-based, Bone element; details: in vivo
Procedure, shortened: (§2)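 C57BL/6J mice were inoculated s.c. on the right shoulder with 3x10⁵ B16Bl6 cells in PBS under isoflurane, and imaged at day 10 or 14 (tumor volume 431.8 ± 154.3 mm³). The ¹⁸F tracer was given i.v. via tail vein, 8-12 MBq (methods: 9-12 MBq/0.15 mL). Under ketamine/xylazine i.p., a 25-min whole-body static PET scan ran at 1 h. ROI %ID/g = counts/g/min ÷ injected dose. n=2-8; mean ± SD.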

Mus musculus [6] = test: Biodistribution in cecum of C57BL/6J mouse harboring mouse B16-Bl6 cells at 9 to 12 MBq, iv after 1 hr by PET analysis; assay type: ADME, organism-based, Caecum; details: in vivo; procedure, shortened: as §1
Blood [7] = test: Biodistribution in blood of C57BL/6J mouse harboring mouse B16-Bl6 cells at 9 to 12 MBq, iv after 2 hrs by PET analysis; assay type: ADME, organism-based; details: in vivo; procedure, shortened: as §1
Bone [8] = test: Biodistribution in bones of C57BL/6J mouse harboring mouse B16-Bl6 cells at 9 to 12 MBq, iv after 3 hrs by PET analysis; assay type: ADME, organism-based, Bone element; details: in vivo; procedure, shortened: as §1
Blood [9] = test: Biodistribution in blood of C57BL/6J mouse harboring mouse B16-Bl6 cells at 9 to 12 MBq, iv after 3 hrs by PET analysis; assay type: ADME, organism-based; details: in vivo; procedure, shortened: as §1
Pancreas [10] = test: Biodistribution in pancreas of C57BL/6J mouse harboring mouse B16-Bl6 cells at 9 to 12 MBq, iv after 2 hrs by PET analysis; assay type: ADME, organism-based; details: in vivo; procedure, shortened: as §1
Mus musculus [11] = test: Biodistribution in tumor of C57BL/6J mouse harboring mouse B16-Bl6 cells at 9 to 12 MBq, iv after 3 hrs by PET analysis; assay type: ADME, organism-based, Neoplasm; details: in vivo
Procedure, shortened: (§3)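 Ex vivo biodistribution. C57BL/6J mice bearing subcutaneous B16Bl6 tumours (3x10⁵ cells, shoulder), day 10 or 14, received [18F]tracer iv (9-12 MBq). They were killed by CO₂ at 1, 2 or 3 h. Tumours and organs were excised, weighed and gamma-counted. Results are decay-corrected % ID/g; ratios are tumour over tissue. n=3-6 per group; mean ± SD.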

Mus musculus [12] = test: Ratio of drug level in tumor to bone in C57BL/6J mouse harboring mouse B16-Bl6 cells at 9 to 12 MBq, iv after 2 hrs by PET analysis; details: in vivo
Lung [13] = test: Biodistribution in lung of C57BL/6J mouse harboring mouse B16-Bl6 cells at 9 to 12 MBq, iv after 3 hrs by PET analysis; assay type: ADME, organism-based; details: in vivo; procedure, shortened: as §1
Lung [14] = test: Biodistribution in lung of C57BL/6J mouse harboring mouse B16-Bl6 cells at 9 to 12 MBq, iv after 2 hrs by PET analysis; assay type: ADME, organism-based; details: in vivo; procedure, shortened: as §1
[15] = Ratio of drug level in tumor to muscle in C57BL/6J mouse harboring mouse B16-Bl6 cells at 8 to 12 MBq, iv after 1 hr by PET analysis; assay type: ADME, organism-based; details: in vivo
Procedure, shortened: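 Static whole-body PET at 1 h after tail-vein injection of [18F]tracer (9-12 MBq/0.15 mL) in C57BL/6J mice carrying subcutaneous B16Bl6 shoulder tumours (3x10⁵ cells), imaged day 10 or 14. Mice under ketamine/xylazine ip. 25 min acquisition, OSEM reconstruction. ROI % ID/g = counts/g/min ÷ injected dose; ratios = tumour % ID/g ÷ organ % ID/g. n=2-8; mean ± SD.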

Pancreas [16] = test: Biodistribution in pancreas of C57BL/6J mouse harboring mouse B16-Bl6 cells at 9 to 12 MBq, iv after 3 hrs by PET analysis; assay type: ADME, organism-based; details: in vivo; procedure, shortened: as §1
Nucleic Acid = test: Ratio of drug level in tumor to muscle in C57BL/6J mouse harboring mouse B16-Bl6 cells at 9 to 12 MBq, iv after 1 hr by PET analysis; assay type: ADME, organism-based; details: in vivo; procedure, shortened: as §3
Mus musculus [17] = test: Biodistribution in colon and feces of C57BL/6J mouse harboring mouse B16-Bl6 cells at 9 to 12 MBq, iv after 2 hrs by PET analysis; assay type: ADME, organism-based; details: in vivo; procedure, shortened: as §1
[18] = Ratio of drug level in tumor to blood in C57BL/6J mouse harboring mouse B16-Bl6 cells at 9 to 12 MBq, iv after 1 hr by PET analysis; assay type: ADME, organism-based; procedure, shortened: as §3
Heart = test: Biodistribution in heart of C57BL/6J mouse harboring mouse B16-Bl6 cells at 9 to 12 MBq, iv after 2 hrs by PET analysis; assay type: ADME, organism-based; details: in vivo; procedure, shortened: as §1
Mus musculus [19] = test: Ratio of drug level in tumor to bone in C57BL/6J mouse harboring mouse B16-Bl6 cells at 9 to 12 MBq, iv after 3 hrs by PET analysis; details: in vivo
Mus musculus [20] = test: Biodistribution in cecum of C57BL/6J mouse harboring mouse B16-Bl6 cells at 9 to 12 MBq, iv after 2 hrs by PET analysis; assay type: ADME, organism-based, Caecum; details: in vivo; procedure, shortened: as §1
Kidney = test: Biodistribution in kidney of C57BL/6J mouse harboring mouse B16-Bl6 cells at 9 to 12 MBq, iv after 2 hrs by PET analysis; assay type: ADME, organism-based; details: in vivo; procedure, shortened: as §1
Mus musculus [21] = test: Biodistribution in eyes of C57BL/6J mouse harboring mouse B16-Bl6 cells at 9 to 12 MBq, iv after 2 hrs by PET analysis; assay type: ADME, organism-based, Eye; details: in vivo; procedure, shortened: as §1
Muscle tissue [22] = test: Biodistribution in muscle of C57BL/6J mouse harboring mouse B16-Bl6 cells at 8 to 12 MBq, iv after 1 hr by PET analysis; assay type: ADME, organism-based; details: in vivo; procedure, shortened: as §2
Stomach [23] = test: Biodistribution in stomach of C57BL/6J mouse harboring mouse B16-Bl6 cells at 9 to 12 MBq, iv after 3 hrs by PET analysis; assay type: ADME, organism-based; details: in vivo; procedure, shortened: as §3
Mus musculus [24] = test: Ratio of drug level in tumor to muscle in C57BL/6J mouse harboring mouse B16-Bl6 cells at 9 to 12 MBq, iv after 2 hrs by PET analysis; details: in vivo

Row | SMILES | Drug uptake (Mus musculus [1]) [% ID/g] | Drug uptake (Mus musculus [2]) [% ID/g] | Drug uptake (Stomach [3]) [% ID/g] | Drug uptake (Muscle tissue [4]) [% ID/g] | Drug uptake (Zone of skin) [% ID/g] | Drug uptake (Bone [5]) [% ID/g] | Drug uptake (Mus musculus [6]) [% ID/g] | Drug uptake (Blood [7]) [% ID/g] | Drug uptake (Bone [8]) [% ID/g] | Drug uptake (Blood [9]) [% ID/g] | Drug uptake (Pancreas [10]) [% ID/g] | Drug uptake (Mus musculus [11]) [% ID/g] | Ratio (Mus musculus [12]) | Drug uptake (Lung [13]) [% ID/g] | Drug uptake (Lung [14]) [% ID/g] | Ratio [15] | Drug uptake (Pancreas [16]) [% ID/g] | Ratio (Nucleic Acid) | Drug uptake (Mus musculus [17]) [% ID/g] | Kp at 1 h [18] | further results
1 | CCN(CCNC(=O)c1cnc2cc(I)ccc2n1)CCOCCOCCOCCOCCOCCOCCOCC[18F] | 12.63 | 18.62 | 5.87 | 1.07 | 1.47 | 2.48 | 6.37 | 1.37 | 3.61 | 0.99 | 1.56 | 6.76 | 2.75 | 2.37 | 1.72 | 6.62 | 1.81 | 9.48 | 8.14 | 8.29 | Drug uptake (Heart): 1.7 % ID/g; Ratio (Mus musculus [19]): 2.16; Drug uptake (Mus musculus [20]): 12.1 % ID/g; Drug uptake (Kidney): 3.52 % ID/g; Drug uptake (Mus musculus [21]): 12.1 % ID/g; Drug uptake (Muscle tissue [22]): 1.01 % ID/g; Drug uptake (Stomach [23]): 5.39 % ID/g; Ratio (Mus musculus [24]): 5.75
2 | CCN(CCNC(=O)c1cnc2cc(I)ccc2n1)CCOCCOCCOCC[18F] | 8.09 | 3.91 | 4.41 | 1.17 | 1.05 | 1.98 | 7.27 | 1.12 | 3.27 | 0.8 | 1.33 | 11.55 | 7.13 | 1.6 | 1.65 | 11.04 | 1.33 | 12.12 | 6.05 | 10.2 | Drug uptake (Heart): 2.14 % ID/g; Ratio (Mus musculus [19]): 3.7; Drug uptake (Mus musculus [20]): 8.94 % ID/g; Drug uptake (Kidney): 2.18 % ID/g; Drug uptake (Mus musculus [21]): 18.17 % ID/g; Drug uptake (Muscle tissue [22]): 1.37 % ID/g; Drug uptake (Stomach [23]): 2.81 % ID/g; Ratio (Mus musculus [24]): 14.46

Reference: ChEMBL document CHEMBL2440113, “Synthesis, radiofluorination, and in vivo evaluation of novel fluorinated and iodinated radiotracers for PET imaging and targeted radionuclide therapy of melanoma” (J Med Chem, 2013)
